Consider 1 compound from ChEMBL document CHEMBL4376872, “Scaffold Hopping of Natural Product Evodiamine: Discovery of a Novel Antitumor Scaffold with Excellent Potency against Colon Cancer” (J Med Chem, 2020).

One may read the inhibition as the relative decrease from the control value, in per cent. As a reminder, the IC50 is the point on the concentration scale where inhibition reaches its midpoint.

The target of assay [1] is 3',5'-cyclic-AMP phosphodiesterase 4A (Homo sapiens) (UniProt P27815). Put plainly: Inhibition of PDE4A4 (unknown origin) using FAM-cAMP as substrate at 5 uM incubated for 1 hr by fluorescence polarization assay relative to control.
3',5'-cyclic-AMP phosphodiesterase 4A (Homo sapiens), sequence (P27815 whole entry): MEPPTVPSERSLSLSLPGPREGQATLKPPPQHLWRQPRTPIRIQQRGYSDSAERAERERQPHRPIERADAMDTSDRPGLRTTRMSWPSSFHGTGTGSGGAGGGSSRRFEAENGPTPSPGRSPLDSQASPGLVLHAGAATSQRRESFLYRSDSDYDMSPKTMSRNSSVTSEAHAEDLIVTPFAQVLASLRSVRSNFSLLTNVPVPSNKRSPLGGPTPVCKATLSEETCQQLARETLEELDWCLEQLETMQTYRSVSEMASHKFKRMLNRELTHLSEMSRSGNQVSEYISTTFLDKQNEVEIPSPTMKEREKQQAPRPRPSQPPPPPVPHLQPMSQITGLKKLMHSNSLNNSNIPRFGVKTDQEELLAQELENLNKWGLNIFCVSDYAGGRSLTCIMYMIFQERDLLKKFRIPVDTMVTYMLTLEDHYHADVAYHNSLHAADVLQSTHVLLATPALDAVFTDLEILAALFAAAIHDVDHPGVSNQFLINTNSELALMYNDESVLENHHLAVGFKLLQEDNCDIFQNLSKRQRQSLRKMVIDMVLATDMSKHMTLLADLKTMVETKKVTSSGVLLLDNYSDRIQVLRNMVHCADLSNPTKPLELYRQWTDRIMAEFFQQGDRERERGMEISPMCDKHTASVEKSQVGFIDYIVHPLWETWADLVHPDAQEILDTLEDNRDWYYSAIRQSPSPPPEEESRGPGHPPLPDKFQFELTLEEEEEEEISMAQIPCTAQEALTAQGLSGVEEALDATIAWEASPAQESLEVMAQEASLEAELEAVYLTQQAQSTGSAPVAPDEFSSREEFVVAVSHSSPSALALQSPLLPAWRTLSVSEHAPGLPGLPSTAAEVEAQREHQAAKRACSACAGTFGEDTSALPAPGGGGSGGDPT
Assay [2] addresses Protein mono-ADP-ribosyltransferase PARP12 (Homo sapiens) (UniProt Q9H0J9). Put plainly: Inhibition of PARP12 (unknown origin) using biotin-NAD+, NAD+ and sIDNA as substrate at 5 uM incubated for 1 hr by ELISA relative to control. In general terms: An ELISA detects its analyte on a solid surface through an enzyme-linked reagent.
Assay [3] relates to HCT-116. As to the kind of experiment: Induction of apoptosis in human HCT116 cells incubated for 24 hrs by annexin V-FITC and propidium iodide staining based flow cytometry. The assay is classed as functional, cell-based.
The test system of assay [4] is HCT-116. As to the kind of experiment: Antiproliferative activity against human HCT116 cells assessed as reduction in cell viability incubated for 72 hrs by CCK8 assay. The class given is functional, cell-based. The note with it: HCT-116, 72 h. A general note: Formazan colour is commonly taken as a measure of viable cells.
Assay [5] deals with CDK4/Cyclin D3 (Homo sapiens) (UniProt P11802+P30281). As to the kind of experiment: Inhibition of CDK4/Cyclin D3 (unknown origin) using Rb as substrate at 5 uM incubated for 40 mins in presence of 10 uM ATP by kinase-Glo luminescence assay relative to control. The class given is protein-complex assay. On the technique in general: In Kinase-Glo more light means more ATP remaining.

Assay [6] concerns the target Histone deacetylase 3/Nuclear receptor corepressor 2 (HDAC3/NCoR2) (Homo sapiens) (UniProt O15379+Q9Y618). As to the kind of experiment: Inhibition of C-terminal His-tagged recombinant human HDAC3 (1 to 428 residues)/N-terminal GST-tagged recombinat human NCoR2 (395 to 489 residues) co-expressed in baculovirus infected Sf9 cells using histone peptide 3 as substrate at 5 uM incubated for 30 mins by fluorescence analysis.

For assay [7], the target named is Poly [ADP-ribose] polymerase tankyrase-1 (Homo sapiens) (UniProt O95271). As to the kind of experiment: Inhibition of TNKS1 (unknown origin) using biotin-NAD+, NAD+ and sIDNA as substrate at 5 uM incubated for 1 hr by ELISA relative to control.
Poly [ADP-ribose] polymerase tankyrase-1 (Homo sapiens), sequence (O95271 whole entry): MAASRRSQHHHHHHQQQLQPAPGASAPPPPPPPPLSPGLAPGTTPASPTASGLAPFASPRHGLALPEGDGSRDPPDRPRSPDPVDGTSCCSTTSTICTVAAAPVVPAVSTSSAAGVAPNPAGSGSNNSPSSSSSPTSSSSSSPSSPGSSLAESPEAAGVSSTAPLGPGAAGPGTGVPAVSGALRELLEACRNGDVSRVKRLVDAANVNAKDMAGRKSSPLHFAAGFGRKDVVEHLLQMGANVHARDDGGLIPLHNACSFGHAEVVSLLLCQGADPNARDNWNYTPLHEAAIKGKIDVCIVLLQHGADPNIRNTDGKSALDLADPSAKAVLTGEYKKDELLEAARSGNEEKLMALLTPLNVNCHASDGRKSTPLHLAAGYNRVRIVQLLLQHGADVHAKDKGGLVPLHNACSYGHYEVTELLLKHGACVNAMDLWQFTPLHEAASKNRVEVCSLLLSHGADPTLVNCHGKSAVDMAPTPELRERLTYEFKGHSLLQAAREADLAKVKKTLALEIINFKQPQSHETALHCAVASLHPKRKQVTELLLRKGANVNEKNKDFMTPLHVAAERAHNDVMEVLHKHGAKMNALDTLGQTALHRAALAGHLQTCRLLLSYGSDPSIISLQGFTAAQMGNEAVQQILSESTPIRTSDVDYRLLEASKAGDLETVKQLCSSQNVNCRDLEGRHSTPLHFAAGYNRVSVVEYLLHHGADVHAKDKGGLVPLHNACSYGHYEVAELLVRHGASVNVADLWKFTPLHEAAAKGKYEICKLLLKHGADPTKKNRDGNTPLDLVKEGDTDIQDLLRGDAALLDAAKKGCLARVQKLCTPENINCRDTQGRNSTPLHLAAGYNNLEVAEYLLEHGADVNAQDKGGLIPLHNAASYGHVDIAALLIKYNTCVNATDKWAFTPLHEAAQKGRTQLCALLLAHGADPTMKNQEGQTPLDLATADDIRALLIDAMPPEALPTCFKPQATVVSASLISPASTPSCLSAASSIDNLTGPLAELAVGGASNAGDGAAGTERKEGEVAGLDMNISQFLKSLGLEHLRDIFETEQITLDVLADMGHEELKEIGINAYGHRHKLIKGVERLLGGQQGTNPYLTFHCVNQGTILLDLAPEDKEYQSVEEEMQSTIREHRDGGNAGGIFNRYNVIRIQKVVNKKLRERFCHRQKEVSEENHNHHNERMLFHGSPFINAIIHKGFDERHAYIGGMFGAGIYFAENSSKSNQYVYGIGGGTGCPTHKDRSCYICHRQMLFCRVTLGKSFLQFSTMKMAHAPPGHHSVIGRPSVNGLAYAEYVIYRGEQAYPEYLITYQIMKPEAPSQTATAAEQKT
Assay [8] deals with HCT-116. Put plainly: Cell cycle arrest in human HCT116 cells assessed as accumulation in G1 phase at 36 nM incubated for 24 hrs by propidium iodide staining based flow cytometry (reference value: 45.18 %). The class given is functional.
Assay [9] deals with CDK9/cyclin T1 (Homo sapiens) (UniProt O60563+P50750). Put plainly: Inhibition of CDK9/Cyclin T1 (unknown origin) using PDKtide as substrate at 5 uM incubated for 40 mins in presence of 10 uM ATP by kinase-Glo luminescence assay relative to control. The assay is classed as protein-complex assay.
Assay [10] addresses Tyrosine-protein phosphatase non-receptor type 11 (Homo sapiens) (UniProt Q06124). As to the kind of experiment: Inhibition of SHP2 (unknown origin) using DiFMUP as substrate at 5 uM incubated for 30 mins by fluorescence based analysis.
The species named for assay [11] is Homo sapiens. As to the kind of experiment: Inhibition of PDE4A1A (unknown origin) using FAM-cAMP as substrate at 5 uM incubated for 1 hr by fluorescence polarization assay relative to control.
A short description of assay [12]: Antiproliferative activity against human MV-3 cells assessed as reduction in cell viability incubated for 72 hrs by CCK8 assay. The assay is classed as functional, cell-based. The settings on record: MV-3, 72 h.
The subject of assay [13] is HCT-116. Put plainly: Cell cycle arrest in human HCT116 cells assessed as accumulation in G2 phase at 4 nM incubated for 24 hrs by propidium iodide staining based flow cytometry (reference value: 12.52 %). The assay is classed as functional.
The subject of a further assay is PC-3. As to the kind of experiment: Antiproliferative activity against human PC3 cells assessed as reduction in cell viability incubated for 72 hrs by CCK8 assay. The assay is classed as functional, cell-based. The note with it: PC-3, 72 h.
In assay [14] the target is N-lysine methyltransferase KMT5A (Homo sapiens) (UniProt Q9NQR1). As to the kind of experiment: Inhibition of SET8 (unknown origin) using plate-coated histone as substrate at 5 uM incubated for 90 mins in presence of 10 uM SAM by AlphaScreen assay relative to control.
N-lysine methyltransferase KMT5A (Homo sapiens), sequence (Q9NQR1 whole entry): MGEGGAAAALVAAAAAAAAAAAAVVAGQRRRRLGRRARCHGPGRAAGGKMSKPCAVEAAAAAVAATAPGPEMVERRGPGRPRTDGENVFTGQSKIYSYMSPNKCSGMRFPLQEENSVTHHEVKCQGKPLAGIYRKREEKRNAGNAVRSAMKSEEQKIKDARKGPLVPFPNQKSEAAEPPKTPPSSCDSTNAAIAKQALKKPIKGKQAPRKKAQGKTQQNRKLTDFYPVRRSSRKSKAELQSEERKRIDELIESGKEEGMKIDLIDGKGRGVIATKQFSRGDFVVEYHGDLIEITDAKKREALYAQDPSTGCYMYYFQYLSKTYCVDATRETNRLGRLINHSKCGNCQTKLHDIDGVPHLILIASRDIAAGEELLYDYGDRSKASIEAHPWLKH
For assay [15], the species on record is Homo sapiens. Put plainly: Inhibition of PDE4D7 (unknown origin) using FAM-cAMP as substrate at 5 uM incubated for 1 hr by fluorescence polarization assay relative to control.
Assay [16] deals with HCT-116. Put plainly: Induction of apoptosis in human HCT116 cells at 0.20 uM incubated for 24 hrs by annexin V-FITC and propidium iodide staining based flow cytometry (reference value: 0.86 %). The class given is functional.
In assay [17] the target is T1, DNA topoisomerase 1 (Escherichia coli (strain K12)) (UniProt P06612).
T1 sequence (whole entry): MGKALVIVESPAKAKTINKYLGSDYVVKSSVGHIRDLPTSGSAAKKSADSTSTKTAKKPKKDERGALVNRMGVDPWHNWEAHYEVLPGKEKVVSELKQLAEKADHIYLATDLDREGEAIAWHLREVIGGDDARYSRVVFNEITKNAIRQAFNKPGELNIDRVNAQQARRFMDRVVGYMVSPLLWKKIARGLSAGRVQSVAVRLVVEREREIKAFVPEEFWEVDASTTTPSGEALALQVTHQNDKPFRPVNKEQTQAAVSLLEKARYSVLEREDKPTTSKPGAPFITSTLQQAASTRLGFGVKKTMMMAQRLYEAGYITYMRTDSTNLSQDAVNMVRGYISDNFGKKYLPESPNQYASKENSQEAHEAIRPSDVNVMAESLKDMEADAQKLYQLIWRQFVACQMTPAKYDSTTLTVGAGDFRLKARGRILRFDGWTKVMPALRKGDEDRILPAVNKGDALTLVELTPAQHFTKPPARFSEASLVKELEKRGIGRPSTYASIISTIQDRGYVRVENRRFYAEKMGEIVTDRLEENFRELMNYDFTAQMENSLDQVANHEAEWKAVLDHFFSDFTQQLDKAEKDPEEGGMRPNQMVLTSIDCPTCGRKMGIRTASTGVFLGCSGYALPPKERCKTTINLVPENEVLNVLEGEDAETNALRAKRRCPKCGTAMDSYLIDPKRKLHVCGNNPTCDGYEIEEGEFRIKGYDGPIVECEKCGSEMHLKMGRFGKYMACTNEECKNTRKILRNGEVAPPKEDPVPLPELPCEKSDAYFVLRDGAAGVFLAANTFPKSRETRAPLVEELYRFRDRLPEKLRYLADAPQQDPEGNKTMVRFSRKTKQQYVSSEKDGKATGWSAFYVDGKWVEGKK
Put plainly: Poison activity at Escherichia coli Top1 assessed as increase in […] band intensity at 12.5 to 100 uM using supercoiled pUC19 plasmid DNA as substrate incubated for 30 mins by agarose gel electrophoresis analysis. The procedure, abridged:
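Supercoiled pUC19 plasmid DNA was incubated with Top1 plus compound at 100, 50, 25 and 12.5 μM. Controls were DNA alone, DNA + Top1, and DNA + Top1 + CPT (100 μM). Products were resolved as gel lanes.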

The subject of assay [18] is HCT-116. Put plainly: Antitumor activity against human HCT116 cells xenografted in mouse assessed as reduction in tumor growth at 4 mg/kg, ip bid for 21 days administration starting from 10 days after tumor cell implantation measured every 2 or 4 days till the end of the treatment period relative to control. The assay is classed as functional. The note with it: HCT-116, ip, read-out: TGI. The procedure, abridged: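 HCT116 xenografts in nude mice; intraperitoneal dosing on 21 consecutive days; tumour growth inhibition (TGI) versus untreated control, with body weight recorded. n = 6 mice per group; mean ± SEM; significance by Student's t test versus control.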

Molecules are shown by their SMILES. Activity calls are given as the source filed them. The calls are words filed in the database; no cut-off is given here.

Protein mono-ADP-ribosyltransferase PARP12 (Homo sapiens), sequence (Q9H0J9 whole entry): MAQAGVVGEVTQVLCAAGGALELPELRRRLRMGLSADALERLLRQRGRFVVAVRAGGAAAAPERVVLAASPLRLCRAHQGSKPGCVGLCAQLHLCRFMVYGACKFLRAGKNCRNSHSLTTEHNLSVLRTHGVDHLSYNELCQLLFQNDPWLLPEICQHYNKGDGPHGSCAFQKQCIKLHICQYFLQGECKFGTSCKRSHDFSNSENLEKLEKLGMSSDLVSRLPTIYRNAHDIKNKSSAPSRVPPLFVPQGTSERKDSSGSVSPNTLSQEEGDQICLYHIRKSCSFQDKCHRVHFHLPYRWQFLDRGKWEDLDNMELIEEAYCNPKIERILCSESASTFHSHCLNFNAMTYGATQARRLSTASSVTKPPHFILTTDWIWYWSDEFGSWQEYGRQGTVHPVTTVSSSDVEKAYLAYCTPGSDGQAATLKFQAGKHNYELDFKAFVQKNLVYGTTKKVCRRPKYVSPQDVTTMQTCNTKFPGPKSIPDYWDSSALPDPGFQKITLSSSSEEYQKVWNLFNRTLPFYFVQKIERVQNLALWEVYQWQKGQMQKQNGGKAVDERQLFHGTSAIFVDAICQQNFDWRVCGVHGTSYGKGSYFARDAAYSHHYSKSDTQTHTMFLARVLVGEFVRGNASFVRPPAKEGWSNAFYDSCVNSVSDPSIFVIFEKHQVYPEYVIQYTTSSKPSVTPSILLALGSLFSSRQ
Tyrosine-protein phosphatase non-receptor type 11 (Homo sapiens), sequence (Q06124 whole entry): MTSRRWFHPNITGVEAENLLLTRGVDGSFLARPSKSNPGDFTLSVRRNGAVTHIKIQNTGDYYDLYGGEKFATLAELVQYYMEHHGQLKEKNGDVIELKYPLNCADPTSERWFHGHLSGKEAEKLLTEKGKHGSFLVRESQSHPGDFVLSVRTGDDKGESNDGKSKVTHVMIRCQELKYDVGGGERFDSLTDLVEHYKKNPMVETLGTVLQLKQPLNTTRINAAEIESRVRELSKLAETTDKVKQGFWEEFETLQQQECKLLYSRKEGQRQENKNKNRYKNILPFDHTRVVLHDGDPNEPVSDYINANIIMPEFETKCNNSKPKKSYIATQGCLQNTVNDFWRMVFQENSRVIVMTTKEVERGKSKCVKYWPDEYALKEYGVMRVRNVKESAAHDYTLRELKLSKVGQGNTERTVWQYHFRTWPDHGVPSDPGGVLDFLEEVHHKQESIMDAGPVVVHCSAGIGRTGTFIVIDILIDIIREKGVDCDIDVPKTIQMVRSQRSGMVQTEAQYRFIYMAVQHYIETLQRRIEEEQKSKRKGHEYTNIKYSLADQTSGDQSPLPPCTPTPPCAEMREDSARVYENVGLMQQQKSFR

Consider `COc1ccc2c(c1)cc1n2CCN2C(=O)c3cc(F)ccc3N(C)C12` (centres undefined), for which the inhibition in assay [1], in assay [2], in [5], in assay [6], in assay [7] and in assay [9] was less than 20% each time. Further, the inhibition (in assay [10]; in the assay listed under Homo sapiens [11]; in assay [14]; in the assay listed under Homo sapiens [15]) was less than 20% each time. In addition, the Activity result in the assay on HCT-116 [3] was “Dose-dependent effect”; in the assay on HCT-116 [8], 1.02%; with HCT-116 [13], 17.73%; in the assay on HCT-116 [16], 45.97%. The concentration for half-maximal inhibition (IC50) in the assay with HCT-116 [4] came to 2 nM; in assay [12] it was 400 nM; with PC-3 it was 300 nM. Besides, in assay [17], the outcome was Active. Also, in the assay with HCT-116 [18], the inhibition in vivo at 4 mg/kg was found to be 37%.
